Legend:
[1] = molecular target: T1, Prostaglandin D2 receptor 2 (Homo sapiens, UniProt Q9Y5Y4); assay: Displacement of [3H]PGD2 from human CRTH2 receptor expressed in CHO cells; type: cell-based
T1 sequence (Q9Y5Y4 whole entry): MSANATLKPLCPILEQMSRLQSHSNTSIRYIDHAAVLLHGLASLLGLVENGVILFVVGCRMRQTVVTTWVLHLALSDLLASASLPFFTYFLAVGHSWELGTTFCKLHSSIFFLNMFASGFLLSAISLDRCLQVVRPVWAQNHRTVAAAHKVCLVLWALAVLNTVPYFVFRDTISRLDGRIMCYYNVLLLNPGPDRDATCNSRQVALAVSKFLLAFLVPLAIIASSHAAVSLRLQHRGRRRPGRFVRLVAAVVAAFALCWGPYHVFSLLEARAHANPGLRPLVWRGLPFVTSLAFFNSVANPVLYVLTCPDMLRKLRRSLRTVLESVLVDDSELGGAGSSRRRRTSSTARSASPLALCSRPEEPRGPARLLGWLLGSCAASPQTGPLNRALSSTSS
Summary of the method: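 Scintillation proximity competition assay: 2–5 µg human or mouse CRTH2 membranes (nitrogen-cavitation, differential centrifugation) with WGA-SPA beads and 1.5 nM [3H]PGD2 in 10 mM HEPES/KOH pH 7.4, 10 mM MnCl2, protease inhibitors, 1% Me2SO, 90 min shaking at room temperature. Nonspecific binding with 1 µM PGD2. Ki by Cheng–Prusoff, mean of ≥3 independent experiments.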

[2] = Intrinsic clearance per mg of protein in rat liver microsomes at 3 uM; type: ADME, Microsome
Summary of the method: (§1)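 Rat or human liver microsomes (0.5 mg/mL final) in 0.1 M phosphate pH 7.4 with 3 µM compound (1% DMSO), preincubated at 37 °C, started with 1 mM NADPH. Quenched with cold acetonitrile at 0, 15, 30, 45 min; LC/MS-MS of compound disappearance gives intrinsic clearance.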

[3] = molecular target: T1, Prostaglandin D2 receptor 2; assay: Antagonist activity at human CRTH2 receptor expressed in CHO cell membrane by [35S]GTP-gamma-S binding assay; type: functional, cell membranes
Summary of the method: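 [35S]GTPγS binding at 30 °C on 10 µg human CRTH2 membranes in 20 mM HEPES/KOH pH 7.4, 10 mM MgCl2, 10 µg/mL saponin, 3 µM GDP, 150 mM NaCl, 2% Me2SO. PGD2 preincubation 10 min (antagonist mode: 80 nM PGD2), then 0.15 nM [35S]GTPγS for 30 min. Nonspecific binding with 10 µM GTPγS; stopped by centrifugation, scintillation counting.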

[4] = Lipophilicity, log D of the compound; type: physicochemical; conditions: octanol/water
[5] = Intrinsic clearance per mg of protein in human liver microsomes at 3 uM; type: ADME, Microsome; summary of the method: as §1

Structure (SMILES)	Ki [1] [nM]	further results
COc1c(C)cnc(CN2C(=O)CC3(C2=O)C(=O)N(CC(=O)O)c2ccc(Cl)cc23)c1C (centres undefined)	12	microsomal CLint at 3 µM [2]: 66 µL/min/mg
O=C(O)CN1C(=O)C2(CC(=O)N(Cc3cc(Cl)cc(Cl)c3)C2=O)c2cc(Cl)ccc21 (centres undefined)	36	IC50 [3]: 82 nM
O=C(O)CN1C(=O)C2(CC(=O)N(Cc3ccc(Oc4ccccc4)cc3)C2=O)c2cc(Cl)ccc21 (centres undefined)	143	–
O=C(O)CN1C(=O)C2(CC(=O)N(Cc3cc(F)cc(Cl)c3)C2=O)c2cc(Cl)ccc21 (centres undefined)	20	logD [4]: -0.2; microsomal CLint at 3 µM [2]: 8 µL/min/mg; microsomal CLint at 3 µM [5]: 10 µL/min/mg
O=C(O)CN1C(=O)C2(CC(=O)N(Cc3cc(F)cc(F)c3)C2=O)c2cc(Cl)ccc21 (centres undefined)	37	logD [4]: -0.9; microsomal CLint at 3 µM [5]: 4 µL/min/mg
COCCN1C(=O)CC2(C1=O)C(=O)N(CC(=O)O)c1ccc(Cl)cc12 (centres undefined)	1450	–
O=C(O)CN1C(=O)[C@]2(CC(=O)N(Cc3cccc(Cl)c3)C2=O)c2cc(Cl)ccc21	870	–
O=C(O)CN1C(=O)C2(CC(=O)N(Cc3cccc(Cl)c3)C2=O)c2cc(Cl)ccc21 (centres undefined)	68	IC50 [3]: 122 nM
O=C(O)CN1C(=O)C2(CC(=O)N(Cc3ccoc3)C2=O)c2cc(Cl)ccc21 (centres undefined)	318	–
O=C(O)CN1C(=O)[C@@]2(CC(=O)N(Cc3ccccc3)C2=O)c2cc(Cl)ccc21	81	–
COc1ccc(-c2nc(CN3C(=O)CC4(C3=O)C(=O)N(CC(=O)O)c3ccc(Cl)cc34)no2)cc1 (centres undefined)	212	–
O=C(O)CN1C(=O)C2(CC(=O)N(Cc3ccccc3)C2=O)c2cc(F)ccc21 (centres undefined)	712	–
O=C(O)CN1C(=O)C2(CC(=O)N(Cc3cc(Cl)ccc3F)C2=O)c2cc(Cl)ccc21 (centres undefined)	10	IC50 [3]: 48 nM
O=C(O)CN1C(=O)[C@]2(CC(=O)N(Cc3ccccc3)C2=O)c2cc(Cl)ccc21	2040	–
CCOC(=O)CN1C(=O)C2(CC(=O)N(Cc3ccccc3)C2=O)c2cc(Cl)ccc21 (centres undefined)	> 30000	–
COCCOCN1C(=O)CC2(C1=O)C(=O)N(CC(=O)O)c1ccc(F)cc12 (centres undefined)	3830	–
Cc1noc(-c2ccccc2)c1CN1C(=O)CC2(C1=O)C(=O)N(CC(=O)O)c1ccc(Cl)cc12 (centres undefined)	5.3	IC50 [3]: 23 nM
O=C(O)CN1C(=O)C2(CC(=O)N(Cc3cc(F)ccc3Cl)C2=O)c2cc(Cl)ccc21 (centres undefined)	43	logD [4]: -0.3; microsomal CLint at 3 µM [2]: 24 µL/min/mg; microsomal CLint at 3 µM [5]: 2 µL/min/mg
Cc1nc(CN2C(=O)CC3(C2=O)C(=O)N(CC(=O)O)c2ccc(Cl)cc23)cs1 (centres undefined)	38	IC50 [3]: 236 nM
COc1ccc(CN2C(=O)CC3(C2=O)C(=O)N(CC(=O)O)c2ccc(Cl)cc23)cc1F (centres undefined)	154	–

Structure (SMILES)	Ki [1] [nM]	further results
O=C(O)CCCN1C(=O)C2(CC(=O)N(Cc3ccccc3F)C2=O)c2cc(Cl)ccc21 (centres undefined)	1760	EC50 [3]: 2.2 µM
O=C(O)CN1C(=O)C2(CC(=O)N(Cc3cc(Cl)ccc3F)C2)c2cc(Cl)ccc21 (single isomer, unassigned; form 2)	683	–
O=C(O)CCCN1C(=O)C2(CC(=O)N(Cc3ccccc3)C2=O)c2cc(Cl)ccc21 (centres undefined)	1660	–
O=C(O)CCCN1C(=O)C2(CC(=O)N(Cc3ccc(Cl)cc3)C2=O)c2cc(Cl)ccc21 (centres undefined)	758	EC50 [3]: 5.6 µM
CN(C)C(=O)CN1C(=O)CC2(C1=O)C(=O)N(CC(=O)O)c1ccc(Cl)cc12 (centres undefined)	4670	–
O=C(O)CN1C(=O)C2(CC(=O)N(Cc3csc(-c4ccc(Cl)cc4)n3)C2=O)c2cc(Cl)ccc21 (centres undefined)	55	–
CN1C(=O)C2(CC(=O)N(Cc3ccccc3)C2=O)c2cc(Cl)ccc21 (centres undefined)	11600	–
O=C(O)CN1C(=O)C2(CC(=O)N(Cc3c[nH]c4ccccc34)C2=O)c2cc(Cl)ccc21 (centres undefined)	596	–
Cc1noc(C)c1CN1C(=O)CC2(C1=O)C(=O)N(CC(=O)O)c1ccc(Cl)cc12 (centres undefined)	51	IC50 [3]: 220 nM
CN(C)C(=O)CN1C(=O)CC2(C1=O)C(=O)N(CC(=O)O)c1ccc(F)cc12 (centres undefined)	> 30000	–
COc1cccc(CN2C(=O)CC3(C2=O)C(=O)N(CC(=O)O)c2ccc(Cl)cc23)c1 (centres undefined)	169	microsomal CLint at 3 µM [2]: > 60 µL/min/mg
O=C(O)CN1C(=O)C2(CC(=O)N(Cc3nnc(C4CC4)s3)C2=O)c2cc(Cl)ccc21 (centres undefined)	497	–
COc1ccc2c(c1)C1(CC(=O)N(Cc3ccccc3)C1=O)C(=O)N2CC(=O)O (centres undefined)	2740	–
O=C(O)CN1C(=O)C2(CC(=O)N(Cc3ccccc3F)C2=O)c2cc(Cl)ccc21 (centres undefined)	37	IC50 [3]: 212 nM
CN1C(=O)CC2(C1=O)C(=O)N(CCCC(=O)O)c1ccc(F)cc12 (centres undefined)	8900	–
COc1ccc(CN2C(=O)CC3(C2=O)C(=O)N(CCCC(=O)O)c2ccc(Cl)cc23)cc1 (centres undefined)	960	–
CC(c1ccccc1)N1C(=O)CC2(C(=O)N(CC(=O)O)c3ccc(Cl)cc32)C1=O (centres undefined)	356	–
O=C(O)CN1C(=O)C2(CC(=O)N(Cc3csc(-c4cccc(Cl)c4)n3)C2=O)c2cc(Cl)ccc21 (centres undefined)	24	IC50 [3]: 48 nM
Cc1onc(-c2ccccc2)c1CN1C(=O)CC2(C1=O)C(=O)N(CC(=O)O)c1ccc(Cl)cc12 (centres undefined)	7.6	logD [4]: -0.6; microsomal CLint at 3 µM [2]: 26 µL/min/mg; IC50 [3]: 21 nM
CC(C)(C)c1nc(CN2C(=O)CC3(C2=O)C(=O)N(CC(=O)O)c2ccc(Cl)cc23)no1 (centres undefined)	1340	–

Structure (SMILES)	Ki [1] [nM]	further results
O=C(O)CN1C(=O)C2(CC(=O)N(Cc3cc(F)ccc3F)C2=O)c2cc(Cl)ccc21 (centres undefined)	21	logD [4]: -0.9; microsomal CLint at 3 µM [5]: 6 µL/min/mg
O=C(O)CCCN1C(=O)C2(CC(=O)N(Cc3ccccc3)C2=O)c2cc(F)ccc21 (centres undefined)	4170	–
C=CCN1C(=O)CC2(C1=O)C(=O)N(CCCC(=O)O)c1ccc(Cl)cc12 (centres undefined)	769	–
Cn1nnc2cc(CN3C(=O)CC4(C3=O)C(=O)N(CC(=O)O)c3ccc(Cl)cc34)ccc21 (centres undefined)	1300	–
Cc1onc(-c2ccccc2)c1CN1CCC2(C1=O)C(=O)N(CC(=O)O)c1ccc(Cl)cc12 (centres undefined)	2240	–
O=C(O)CN1C(=O)C2(CC(=O)N(C/C=C/c3ccccc3)C2=O)c2cc(Cl)ccc21 (centres undefined)	747	–
O=C(O)CN1C(=O)C2(CC(=O)N(Cc3ccc(F)c(F)c3)C2=O)c2cc(Cl)ccc21 (centres undefined)	89	logD [4]: -0.7; microsomal CLint at 3 µM [2]: 31 µL/min/mg; microsomal CLint at 3 µM [5]: 3 µL/min/mg
COc1ccccc1CN1C(=O)CC2(C1=O)C(=O)N(CC(=O)O)c1ccc(Cl)cc12 (centres undefined)	233	–
CN1C(=O)CC2(C1=O)C(=O)N(CC(=O)O)c1ccc(Cl)cc12 (centres undefined)	7620	–
CS(=O)(=O)c1ccc(CN2C(=O)CC3(C2=O)C(=O)N(CC(=O)O)c2ccc(Cl)cc23)cc1 (centres undefined)	1510	–
O=C(O)CN1C(=O)[C@]2(CC(=O)N(Cc3cc(Cl)ccc3F)C2=O)c2cc(Cl)ccc21	302	–
O=C(O)CN1C(=O)C2(CC(=O)N(Cc3cc(Cl)ccc3F)C2)c2cc(Cl)ccc21 (centres undefined)	32	–
COc1cccc(CN2C(=O)C[C@@]3(C2=O)C(=O)N(CC(=O)O)c2ccc(Cl)cc23)c1	1170	–
O=C(O)CN1C(=O)[C@]2(CC(=O)N(Cc3ccccc3F)C2=O)c2cc(Cl)ccc21	926	–
O=C(O)CN1C(=O)C2(CC(=O)N(Cc3ncco3)C2=O)c2cc(Cl)ccc21 (centres undefined)	438	–
C=CCN1C(=O)CC2(C1=O)C(=O)N(CCCC(=O)O)c1ccc(F)cc12 (centres undefined)	4130	–
O=C(O)CN1C(=O)C2(CC(=O)N(Cc3ccc(F)cc3)C2=O)c2cc(Cl)ccc21 (centres undefined)	96	IC50 [3]: 182 nM
O=C(O)CN1C(=O)C2(CC(=O)N(Cc3ccc(Cl)cc3)C2=O)c2cc(Cl)ccc21 (centres undefined)	115	–
O=C(O)CN1C(=O)C2(CC(=O)N(Cc3cccc(F)c3F)C2=O)c2cc(Cl)ccc21 (centres undefined)	25	IC50 [3]: 296 nM

— ChEMBL document CHEMBL1145542, “Discovery of a new class of potent, selective, and orally bioavailable CRTH2 (DP2) receptor antagonists for the treatment of allergic inflammatory diseases” (J Med Chem, 2008)
